# Most compounds without a hit are left out; they make up all but 2.4% or so of the library.
# mABHD4 FP: ABHD4 (mouse) inhibition, primary FP screen; Q8VD66; purified mABHD4, FP-Rh probe fluorescence polarization; inhibition, % at 8.92 µM; 0.54% of 370,000 active; AID 720543;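 active = inhibition exceeding the mean over every tested compound plus 3 SD, cut at about 30% in these data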
#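 Assay system: Wild-type mouse ABHD4 protein | Medium: HEPES pH 7.0 buffer, 150 mM NaCl, 0.01% Pluronic F-127 | Incubation: Enzyme–compound pre-incubation 45 min, then probe 60 min, both 25 °C | Technique: Fluorescence polarization with parallel and perpendicular emission, 525/598 nm | Evaluation: % inhibition of FP-Rh probe binding versus controls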
# SIAE primary: human SIAE inhibition, primary screen. Q9HAT2. 0.69% of 370,000 active. inhibition, % at 9.66 µM. SIAE FP-Rh probe binding, fluorescence polarization. AID 1053197;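 active = inhibition above a cutoff: mean of compounds within the control limits plus 3 SD of those, cut at about 17% in these data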
# HTRA1 inhibitor: inhibitors of human serine peptidase HTRA1 | Q92743 | recombinant HTRA1, FP-rhodamine activity-based probe, fluorescence polarization | inhibition, % at 5.96 µM | 0.5% of 340,000 active | AID 504803; in the data active = inhibition above about 36%
# JMJD2C inh: blocks human GASC-1 demethylase activity. 0.069% of 330,000 active. GST-JMJD2C(1-420) H3K9me3 demethylation, DELFIA europium. inhibition, % at 2.35 µM. Q9H3R0;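 active = more than half of a compound's replicate wells show inhibition beyond 50%, single wells judged on their own value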;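 also: signal counts dimethyl H3K9 product captured on neutravidin plate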
# Target sequence (Q9H3R0 1-420 limits assumed): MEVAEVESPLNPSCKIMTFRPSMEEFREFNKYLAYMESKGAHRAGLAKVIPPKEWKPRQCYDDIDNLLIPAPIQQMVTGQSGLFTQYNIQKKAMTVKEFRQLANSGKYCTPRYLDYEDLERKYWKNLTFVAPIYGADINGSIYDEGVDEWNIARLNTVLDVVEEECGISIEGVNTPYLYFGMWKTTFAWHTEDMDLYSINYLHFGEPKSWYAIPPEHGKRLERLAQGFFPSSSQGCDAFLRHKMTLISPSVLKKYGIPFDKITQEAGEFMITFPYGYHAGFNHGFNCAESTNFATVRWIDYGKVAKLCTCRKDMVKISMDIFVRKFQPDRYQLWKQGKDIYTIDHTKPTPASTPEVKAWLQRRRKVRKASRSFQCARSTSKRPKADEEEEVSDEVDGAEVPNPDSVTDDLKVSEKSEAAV
# PRMT1 inh: PRMT1 (human) inhibition, primary screen | Q99873 | recombinant PRMT1, activity-based probe fluorescence polarization | inhibition, % at 2.79 µM | 1.3% of 370,000 active | AID 652257;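 active = inhibition above about 21% made by adding two undisclosed values, limit read from the data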
# PRMT1 confirm: confirmation of human PRMT1 inhibitors. shares compounds with PRMT1 inh. recombinant His-PRMT1, activity-based probe fluorescence polarization. inhibition, % at 2.79 µM. 42% of 3,300 active. AID 687036;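 active = mean inhibition across replicates above the hit cutoff derived for the earlier primary screen, cut at about 22% in these data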
# mABHD4 conf: confirmation of mouse ABHD4 inhibitors. shares compounds with mABHD4 FP. purified mABHD4, FP-Rh probe fluorescence polarization. 55% of 1,800 active. AID 720658. inhibition, % at 8.92 µM;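 active = mean inhibition across replicates above the hit cutoff set in the primary screen, cut at about 30% in these data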
# SIAE inh conf: human SIAE inhibition, confirmation; shares compounds with SIAE primary; SIAE FP-Rh activity-based probe, fluorescence polarization; inhibition, % at 9.66 µM; 13% of 2,300 active;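 active = mean inhibition of the replicates above the hit cutoff set in the primary screen, cut at about 17% in these data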;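 also: inhibitors lower polarization as more probe stays unbound to SIAE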
# Numbers stand for hits; - = inactive; . = not tested or not shown.
SMILES,mABHD4 FP,SIAE primary,HTRA1 inhibitor,JMJD2C inh,PRMT1 inh,mABHD4 conf,others
COc1ccc(-c2cn(Cc3ccc([N+](=O)[O-])cc3)nn2)cc1,-,-,-,-,-,.,
Cc1ccc(/C=N/Nc2cc(C)nc(NCc3ccccc3)n2)cc1,33.6,-,-,-,-,59.8,
COc1ccc(C(=O)c2[nH]c(N)c(C(=O)NCCc3c[nH]c4ccccc34)c2-c2ccccc2Br)cc1,-,-,.,.,-,.,
COC(=O)c1sc(NC(=O)c2cc(-c3ccccc3)nc3ccccc23)c(C#N)c1C,-,-,-,-,37.0,.,PRMT1 confirm=63.5
O=C(O)c1ccccc1Nc1ccccc1C(=O)O,-,-,-,-,-,.,
Cc1cccc2sc(=S)[nH]c12,-,-,.,.,27.8,.,PRMT1 confirm=-
O=[N+]([O-])c1ccccc1S(=O)(=O)N1CCN(Cc2cc3c(cc2O)OCO3)CC1,-,-,-,-,-,.,
COc1ccc(OCC(=O)Nc2nc3ccccc3[nH]2)cc1,39,-,-,-,-,39,
COc1cccc(N(C(=O)c2ccco2)C(C(=O)NC2CCCC2)c2ccc(N(C)C)cc2)c1 (stereo unspecified),-,-,-,-,-,.,
CCOC(=O)CC[C@H]1CC[C@]2(CCCN(Cc3ccccc3)C2)O1,-,-,.,.,-,.,
CCOc1ccccc1C1C(C(N)=O)=C(C)Nc2nc(CCCO)nn21 (stereo unspecified),31,-,-,-,-,-,
CCOC(=O)Cn1cc(CN2C(C(=O)OC)CN(Cc3ccc(Cl)cc3)CCS2(=O)=O)nn1 (stereo unspecified),-,-,.,.,-,.,
O=C(NC1CCCCCC1)c1ccc(Br)o1,-,-,-,-,-,.,
Cc1ccc(/C=C2\SC(=S)N(CC3CCCO3)C2=O)o1 (stereo unspecified),30,-,-,-,23,-,
Cc1ccc(-c2cc(C(=O)Nc3ccccn3)c3ccccc3n2)o1,-,-,-,-,-,.,
O=S1(=O)c2ccc(N3CCCC3)cc2Oc2ccccc2CN1Cc1cn(Cc2cccc(C(F)(F)F)c2)nn1,-,-,.,.,-,.,
CCN(C(=O)C(C)N1C(=O)/C(=C/c2ccco2)SC1=S)C1CCS(=O)(=O)C1 (stereo unspecified),-,-,-,-,26.1,.,PRMT1 confirm=-
O=C(NN=C1CCCC1)c1ccc(Cl)cc1,-,-,-,-,-,.,
CC(C)CNc1cccc2c1S(=O)(=O)N(Cc1cn(Cc3cccc(C(F)(F)F)c3)nn1)Cc1ccccc1O2,-,-,.,.,-,.,
O=c1ccsn1Cc1ccccc1,-,-,-,-,36.9,.,PRMT1 confirm=44.1
O=C1/C(=C2\C(=O)N(Cc3ccc(F)cc3)c3ccccc32)SC(=S)N1CCS(=O)(=O)O,76,-,-,-,-,100,
O=C(NCCc1ccc2c(c1)OCO2)c1cc(-c2ccccc2)c(N2CCOCC2)s1,-,-,.,.,-,.,
COc1ccc(S[C@]2(C(=O)N3CCOCC3)CC(=O)N(C(=O)CCc3ccccc3)[C@@H]2c2ccc(OC)cc2)cc1,-,-,.,.,-,.,
CC(C)NC(=O)N[C@@H]1C[C@@H]2O[C@@H](CO)CC[C@@H]2O[C@@H]1CCc1ccc(-c2ccccc2F)cc1,-,-,.,.,-,.,
CN(C)C(CNC(=O)c1cccc(S(=O)(=O)Nc2ccc(SC(F)F)cc2)c1)c1ccccc1 (stereo unspecified),-,-,-,.,44.4,.,PRMT1 confirm=62.3
SMILES,mABHD4 FP,SIAE primary,HTRA1 inhibitor,JMJD2C inh,PRMT1 inh,mABHD4 conf,others
COc1cc(C2NCC(c3ccc(Cl)cc3Cl)c3c2[nH]c2ccccc32)cc(OC)c1OC (stereo unspecified),43.6,-,-,-,-,58.8,
Cc1nnc(SCC2=C(C(=O)O)N3C(=O)C(NC(=O)COc4ccc(F)cc4)C3SC2)s1 (stereo unspecified),-,-,-,-,31,.,PRMT1 confirm=23
CC1=C(C(=O)NCc2ccco2)C2(CCC(C)CC2)OC1=O (stereo unspecified),30.8,-,-,-,-,-,
COC(=O)[C@]12C[C@H](CC(=O)NCCC(C)C)C(=O)N(Cc3ccc4c(c3)OCO4)C1=C[C@H](C(C)C)O[C@@H]2C1CC1,-,-,.,.,-,.,
CC(C)(C)S(=O)N1C[C@H]2CC(=O)C(CCO)=C2[C@@H]1CCO (stereo partly specified),-,-,.,.,-,.,
Oc1ccc(N=Nc2ccccc2)o1,-,-,-,-,35.0,.,PRMT1 confirm=49.5
CN(C(=O)CSc1n[nH]c(=O)[nH]c1=O)c1ccccc1,-,-,-,-,-,.,
CC(C)C[C@@H]1CN=C(N)N1C[C@@H]1CCCN1C[C@@H](C(C)C)N1C[C@@H](Cc2ccccc2)N(CCc2ccc(Cl)c(Cl)c2)C1=N,34.1,-,-,.,-,-,
O=C(NCC1COc2ccccc2O1)c1ccc(NC(=O)c2cccc(F)c2)cc1 (stereo unspecified),-,-,.,.,-,.,
Clc1ccc(Cl)c(-c2nn3c(COc4ccccc4)nnc3s2)c1,-,-,-,-,28,.,PRMT1 confirm=-
CCN(C(=O)c1ccc(S(C)(=O)=O)cc1)C12CC3CC(CC(C3)C1)C2,93,-,-,-,-,-,
COc1cc(Cl)ccc1NC(=S)N(CCCN1CCOCC1)Cc1cn(C)c2ccccc12,-,-,-,-,34.1,.,PRMT1 confirm=37.5
O=c1c2c([N+](=O)[O-])cc([N+](=O)[O-])cc2sn1Cc1ccccc1,32,25,-,-,96,-,PRMT1 confirm=97;SIAE inh conf=20
CC(=O)Nc1ccc(S(=O)(=O)Nc2nc3ccccc3nc2Sc2nncn2C)cc1,-,-,-,-,25.0,.,PRMT1 confirm=-
CCc1ccc(N2C(=O)CC(N3CCC(C(=O)OC)CC3)C2=O)cc1 (stereo unspecified),-,-,-,-,44,.,PRMT1 confirm=-
c1nc(NCC2CCCC2)c2cc(-c3ccc4c(c3)OCO4)ccc2n1,-,-,.,.,-,.,
Cc1c(Cl)cccc1NC(=S)N1CCc2ccccc2C1,-,-,-,-,-,.,
CCOC(=O)C1CCCN(C2CC(=O)N(c3cccc(C(F)(F)F)c3)C2=O)C1 (stereo unspecified),-,-,-,-,25.6,.,PRMT1 confirm=25.4
CCC(=O)NC(c1ccco1)c1cc(Cl)c2cccnc2c1OC (stereo unspecified),-,-,-,-,-,.,
Cc1cc(Oc2cccnc2)ccc1NC(=O)Cc1c[nH]c2ccccc12,-,-,.,.,-,.,
C=CCn1c(O)c(C2=c3ccccc3=NC2=O)c2ccccc21,38,28,-,-,42,44,PRMT1 confirm=45;SIAE inh conf=-
COc1cc(OC)cc(C(=O)Nc2nc(CC(=O)NCc3ccc(F)cc3)cs2)c1,43,-,-,-,-,35,
COc1ccc(NC(=O)CSc2nnc(-c3ccccc3C)n2N)cc1OC,-,-,-,-,-,.,
O=C1/C(=C/C=C/c2ccco2)SC(=S)N1NS(=O)(=O)c1ccccc1,46,-,-,-,53,-,
O=c1oc2c(-c3cccc(F)c3)cc(O)cc2s1,-,-,-,-,36.1,.,PRMT1 confirm=-
c1ccc(-c2nn(-c3ccccc3)[n+](-c3ccccc3)n2)cc1,-,-,-,.,-,.,
CCC(=O)Nc1sc(Cc2ccccc2)c(C)c1C(N)=O,-,-,-,-,-,.,
